{"data": "Experimental data of several laboratories", "FAAH": "Fatty-acid amide hydrolase 1 (FAAH, Homo sapiens, UniProt O00519)", "BDKRB1": "B1 bradykinin receptor (BDKRB1, Homo sapiens, UniProt P46663)", "note": "Each line is one published result; the experiments were not run side by side."}
{"SMILES": "C#Cc1n[nH]c2c(-c3cn([C@@H](C)c4ccccn4)c(=O)[nH]c3=O)cc(F)cc12", "target": "Receptor-type tyrosine-protein kinase FLT3 (FLT3, Homo sapiens, UniProt P36888)", "assay": "enzyme activity, inhibitor", "conditions": "0.1 µM", "inhibition [%]": 6.2}
{"SMILES": "CN(C(=O)Oc1nsnc1N1CCOCC1)C1CCCCCCC1", "target": "FAAH", "assay": "enzyme activity, inhibitor", "conditions": "10 µM, cell membranes", "inhibition [%]": 18}
{"SMILES": "O=C(Nc1cccnn1)N1CCN([C@@H]2CCOc3cc(C(F)(F)F)ccc32)CC1", "target": "Gastrin/cholecystokinin type B receptor (CCKBR, Homo sapiens, UniProt P32239)", "assay": "cell-free assay", "conditions": "20 µM", "inhibition [%]": -15}
{"SMILES": "C[C@H](C(=O)N[C@H]1COc2ccccc2[C@@H]1S(C)(=O)=O)c1ccc(F)cc1", "target": "BDKRB1", "assay": "cell-free assay", "conditions": "10 µM", "inhibition [%]": 7}
{"SMILES": "COc1ccc(S(=O)(=O)N(CC(=O)NO)CC(C)C)cc1", "target": "Stromelysin-1 (MMP3, Homo sapiens, UniProt P08254)", "assay": "enzyme activity, inhibitor", "conditions": "0.1 µM", "inhibition [%]": 80}
{"SMILES": "COc1ccc(N(C)C(=O)Oc2nsnc2N2CCCCC2)cc1", "target": "FAAH", "assay": "enzyme activity, inhibitor", "conditions": "10 µM, cell membranes", "inhibition [%]": 17}
{"SMILES": "COCc1c(-c2cc3cc(C)cc(OC)c3s2)c2c(N)ncnn2c1CN1CCNC(=O)C1", "target": "Prostaglandin G/H synthase 1 (PTGS1, Homo sapiens, UniProt P23219)", "assay": "enzyme activity, inhibitor", "conditions": "10 µM", "inhibition [%]": -15}
{"SMILES": "c1ccc(C(NCCNC(c2ccccc2)c2ccccc2)c2ccccc2)cc1", "target": "BDKRB1", "assay": "cell-free assay", "conditions": "10 µM", "inhibition [%]": -4}
